Structures are written as SMILES.

The results in this text go back to ChEMBL document CHEMBL1148061, “Antiplatelet aggregation principles of Dendrobium loddigesii” (J Nat Prod, 1994).

Experiment [1] can be described thus: Antiplatelet activity against washed rabbit platelet assessed as inhibition of arachidonic acid-induced platelet aggregation at 5 ug/ml preincubated for 3 mins by turbidimetric method; values are per cent of control.
Experiment [2] is described as follows: Antiplatelet activity against washed rabbit platelet assessed as inhibition of arachidonic acid-induced platelet aggregation at 100 ug/ml preincubated for 3 mins by turbidimetric method. Further details: scale not given: the % may be the effect or the level left. The format is functional, Oryctolagus cuniculus. Summed up:
(§1)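 Washed rabbit platelets from EDTA-anticoagulated platelet-rich plasma, 4.5×10^8/ml in Tyrode solution with 0.35% BSA, stirred at 1200 rpm at 37°. Turbidimetric read-out; % aggregation as means ± S.E. (n=3), Student's t test versus DMSO control.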

Experiment [3] is described as follows: Antiplatelet activity against washed rabbit platelet assessed as inhibition of collagen-induced platelet aggregation at 2 ug/ml preincubated for 3 mins by turbidimetric method. The format is functional, Oryctolagus cuniculus. Summed up:
as §1

Experiment [4] in a line: Antiplatelet activity against washed rabbit platelet assessed as inhibition of collagen-induced platelet aggregation at 10 ug/ml preincubated for 3 mins by turbidimetric method. The format is functional, Oryctolagus cuniculus. Put shortly:
as §1

Experiment [5] can be described thus: Antiplatelet activity against washed rabbit platelet assessed as inhibition of arachidonic acid-induced platelet aggregation at 10 ug/ml preincubated for 3 mins by turbidimetric method; values are per cent of control.
The test system of a further experiment is Platelet. Nature of the experiment: (§2) Antiplatelet activity against washed rabbit platelet assessed as inhibition of arachidonic acid-induced platelet aggregation preincubated for 3 mins by turbidimetric method. The format is functional, cell-based. As to conditions: Oryctolagus cuniculus. Put shortly: (§3)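 Washed rabbit platelets, 4.5×10^8/ml in Tyrode–0.35% BSA, stirred at 1200 rpm at 37°. Compound preincubated 3 min (final DMSO 0.5%) before arachidonic acid 100 μM. Aggregation read turbidimetrically. Percent inhibition across concentrations given as means ± S.E. (n=3); IC50 taken from the concentration–response curve.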

Experiment [6] can be described thus: as §2. Conditions: Oryctolagus cuniculus. The class given is functional, cell-based. Put shortly: as §3
Experiment [7] in a line: Antiplatelet activity against washed rabbit platelet assessed as inhibition of collagen-induced platelet aggregation at 50 ug/ml preincubated for 3 mins by turbidimetric method. The format is functional, Oryctolagus cuniculus. Further details: scale not given: the % may be the effect or the level left. Summed up:
as §1

Experiment [8] is described as follows: Antiplatelet activity against washed rabbit platelet assessed as inhibition of arachidonic acid-induced platelet aggregation at 50 ug/ml preincubated for 3 mins by turbidimetric method; values are per cent of control.
Experiment [9] is described as follows: Antiplatelet activity against washed rabbit platelet assessed as inhibition of collagen-induced platelet aggregation at 5 ug/ml preincubated for 3 mins by turbidimetric method. The format is functional, Oryctolagus cuniculus. Put shortly: as §1
Experiment [10] is described as follows: Antiplatelet activity against washed rabbit platelet assessed as inhibition of thrombin-induced platelet aggregation at 100 ug/ml preincubated for 3 mins by turbidimetric method. Details: scale not given: the % may be the effect or the level left. The class given is functional, Oryctolagus cuniculus. Summed up: as §1
A short description of experiment [11]: Antiplatelet activity against washed rabbit platelet assessed as inhibition of arachidonic acid-induced platelet aggregation at 20 ug/ml preincubated for 3 mins by turbidimetric method. The format is functional, Oryctolagus cuniculus. Further details: scale not given: the % may be the effect or the level left. Put shortly: as §1
Experiment [12] can be described thus: Antiplatelet activity against washed rabbit platelet assessed as inhibition of platelet activating factor-induced platelet aggregation at 100 ug/ml preincubated for 3 mins by turbidimetric method. The class given is functional, Oryctolagus cuniculus. Details: scale not given: the % may be the effect or the level left. Summed up: as §1
Experiment [13] is described as follows: Antiplatelet activity against washed rabbit platelet assessed as inhibition of platelet activating factor-induced platelet aggregation at 50 ug/ml preincubated for 3 mins by turbidimetric method. Details: scale not given: the % may be the effect or the level left. The class given is functional, Oryctolagus cuniculus. Put shortly: as §1
A short description of experiment [14]: Antiplatelet activity against washed rabbit platelet assessed as inhibition of collagen-induced platelet aggregation at 100 ug/ml preincubated for 3 mins by turbidimetric method. Details: scale not given: the % may be the effect or the level left. The class given is functional, Oryctolagus cuniculus. Summed up:
as §1

Experiment [15] is described as follows: Antiplatelet activity against washed rabbit platelet assessed as inhibition of collagen-induced platelet aggregation at 20 ug/ml preincubated for 3 mins by turbidimetric method. The format is functional, Oryctolagus cuniculus. Put shortly: as §1

In the case of `COc1cc(CCc2cc(OC)c(O)c(OC)c2)ccc1O` [MOSCATILIN], the “level, % of control” value in experiment [1] stood at 78.7%; in experiment [5] it was 52%; in [8], 0%. Also, the Activity in experiment [2] is 0%; in the experiment on Platelet, “Dose-dependent effect”; in experiment [7], 0%; in experiment [10], 85.3%; in [11], 36.4%; in [12], 24.7%. In addition, the Activity in [13] turned out to be 72.1%; in [14], 0%. Moreover, the aggregation in experiment [3] amounted to 78.5%; in [4], 42.3%; in experiment [9], 58.4%; in experiment [15] it was 19.6%. The IC50 in experiment [6] was 61.8 µM.
Take `COc1cc(CCc2cc(OC)c(OC(C)=O)c(OC)c2)ccc1OC(C)=O` [MOSCATILIN DIACETATE]: the level, % of control was determined as 33.9% in experiment [1] and 0% in experiment [5]. For the same compound, the Activity in experiment [2] is 0%; with Platelet, “Dose-dependent effect”; in experiment [10] it was 93.4%; in [11] it was 0%; in experiment [12], 36%; in [14] it was 12.8%. The 50% inhibitory concentration (IC50) in experiment [6] is 11.2 µM.
Take `COc1cc(O)cc2ccc3cccc(O)c3c12` [MOSCATIN]: the “level, % of control” value in experiment [1] is listed as 87.6%; in [5], 22.8%; in experiment [8] it was 0%. Also, the Activity in [2] was 0%; in the experiment on Platelet, “Dose-dependent effect”; in [7], 0%; in experiment [10], 41%; in [11], 0%; in experiment [12] it was 24.7%. The Activity in experiment [13] is 72.1%; in experiment [14], 0%. In addition, the aggregation in [3] stood at 78.5%; in experiment [4], 42.3%; in experiment [9] it was 58.4%; in [15], 19.6%. For the same compound, the IC50 in [6] was found to be 37.2 µM.
